Assay [1] can be described thus: Her2 expression decrease, cell viability multiplex – SKBR3 breast tumor cells, AlphaScreen, ATP viability, primary screen (AID 461;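 active = Her2 level under about 52% in both replicate screens, with viability over 70% of control, limit read from the data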;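 for Her2 level: lower value means less Her2 protein in the cells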;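 for viability: percent of carrier control wells set as 100% viability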). As to conditions: SKBR3 Her2 protein level, 18-24 h, measured here: SKBR3 viability, ATP luminescence, at 10 µM. For orientation: Alpha assays give light when donor and acceptor beads are brought close together.
For assay [2], the target named is Receptor tyrosine-protein kinase erbB-2 (Homo sapiens) (UniProt P04626). The description is as above. The conditions noted are these: 18-24 h, at 10 µM, stronger effect = lower value.
Sequence of Receptor tyrosine-protein kinase erbB-2 (Homo sapiens) (P04626 whole entry, looked up): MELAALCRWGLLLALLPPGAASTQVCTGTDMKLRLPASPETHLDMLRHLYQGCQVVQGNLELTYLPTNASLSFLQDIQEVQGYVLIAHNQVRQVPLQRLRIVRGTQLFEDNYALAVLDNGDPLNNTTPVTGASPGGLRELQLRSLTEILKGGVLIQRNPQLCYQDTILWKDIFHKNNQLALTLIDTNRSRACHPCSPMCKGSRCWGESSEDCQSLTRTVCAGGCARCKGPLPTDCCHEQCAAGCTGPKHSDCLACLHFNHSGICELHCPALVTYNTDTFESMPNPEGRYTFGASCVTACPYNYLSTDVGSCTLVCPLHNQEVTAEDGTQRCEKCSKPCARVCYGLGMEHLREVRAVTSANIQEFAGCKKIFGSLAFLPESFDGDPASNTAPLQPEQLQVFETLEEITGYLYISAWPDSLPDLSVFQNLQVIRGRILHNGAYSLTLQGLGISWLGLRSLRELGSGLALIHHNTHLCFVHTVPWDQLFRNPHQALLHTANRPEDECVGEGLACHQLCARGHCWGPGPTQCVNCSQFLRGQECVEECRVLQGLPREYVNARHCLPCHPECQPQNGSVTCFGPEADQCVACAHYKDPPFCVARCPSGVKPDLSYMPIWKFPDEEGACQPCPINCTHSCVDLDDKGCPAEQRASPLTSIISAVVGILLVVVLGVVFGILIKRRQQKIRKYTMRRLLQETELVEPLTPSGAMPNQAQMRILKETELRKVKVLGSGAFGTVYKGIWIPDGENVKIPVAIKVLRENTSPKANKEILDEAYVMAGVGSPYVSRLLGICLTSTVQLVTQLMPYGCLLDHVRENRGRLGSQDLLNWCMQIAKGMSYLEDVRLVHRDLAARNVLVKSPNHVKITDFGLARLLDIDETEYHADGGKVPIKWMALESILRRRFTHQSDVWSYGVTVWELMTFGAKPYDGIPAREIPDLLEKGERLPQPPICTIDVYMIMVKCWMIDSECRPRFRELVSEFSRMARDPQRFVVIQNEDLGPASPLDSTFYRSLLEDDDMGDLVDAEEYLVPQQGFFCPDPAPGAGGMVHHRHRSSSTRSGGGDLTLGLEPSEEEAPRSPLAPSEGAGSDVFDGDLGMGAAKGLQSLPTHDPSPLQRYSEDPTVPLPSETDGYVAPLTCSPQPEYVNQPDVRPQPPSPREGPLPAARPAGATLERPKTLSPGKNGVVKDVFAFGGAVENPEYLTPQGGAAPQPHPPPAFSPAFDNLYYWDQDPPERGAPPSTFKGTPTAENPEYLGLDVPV
A short description of assay [3]: reduced viability of SK-BR-3 breast cancer cells – cell-based, 24 h, human, pilot screen (AID 572).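 Note: compound exposure lasted between 18 and 24 h rather than exactly 24 h; 100% = carrier-treated control wells.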 As to conditions: SK-BR-3 viability, CellTiter-Glo luminescence, at 10 µM, stronger effect = lower value.
Assay [4] in a line: HUVEC growth inhibition – cell-based, human, primary screen (AID 575;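 active = viability at or below 30% in both replicate assays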;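 note: 100% = median of untreated cell wells with 0.1% DMSO on each plate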). The conditions noted are these: HUVEC proliferation, CellTiter-Glo luminescence, 72 h; at 10 µM; stronger effect = lower value. The procedure, abridged: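 System – primary HUVEC, no more than 12 passages · Medium – Low-serum (2% FBS) EBM, supplemented · Times – 72 h exposure, 37 °C, 5% CO2, 30 min RT equilibration · Measured by – luminescent ATP assay · Read-out – % viability relative to median vehicle-well signal on each plate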
For orientation: In ATP-based viability assays light output follows the ATP content of the culture.

A short description of assay [5]: H69AR cell proliferation blockers – human, duplicate replicates, primary screen (AID 580;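 active = viability at or under a set limit in both replicates, limit being median viability minus 3 SD, cut at about 48% in these data, passing the limit was not always enough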;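 note: 100% = mean luminescence of untreated wells and 0% = no signal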). The conditions noted are these: H69AR lung tumor cells viability, ATP luminescence, 72 h; at 10 µM; stronger effect = lower value.
Assay [6] can be described thus: MRP1 drug-resistance reversers in H69AR cells – cell-based, doxorubicin co-treatment, pilot screen (AID 601;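 active = viability loss from added drug above about 55%, and viability with drug at most 40%, in both replicates, limit read from the data, passing the limit was not always enough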). The conditions noted are these: CellTiter-Glo, 72 h, at 10 µM; for differential viability (reversal): stronger effect = higher value.
Assay [7] in a line: yeast transport mutant growth inhibition pilot in 384-well plates, post-Golgi transport modulator project (AID 636; in the data active = inhibition above about 31%). As to conditions: absorbance 615 nm, about 18 h, stronger effect = higher value.
A short description of assay [8]: growth suppression of yeast trafficking mutant, preliminary HTS, modulators of trafficking downstream of Golgi apparatus project, 1536-format plate, OD 615 nm (AID 637; in the data active = inhibition above about 30%). As to conditions: yeast transport mutant growth, absorbance 615 nm, 18 h; stronger effect = higher value.
Where [9] appears, read: H69AR cells + 2 uM doxorubicin, measured here: viability with 2 uM doxorubicin, stronger effect = lower value.
The mark [10] stands for this setting: H69AR cells, compound alone cytotoxicity.

Active and inactive are the calls of the source.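 Rule for the calls, unless noted: active = viability at or below 10% of carrier control in both of two separate runs; inconclusive = viability at or below 10% in only one of the two runs; inactive = the rest.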

As a reminder, the viability is a read-out of living cells in per cent, often relative to untreated cells. One may read the inhibition as the relative decrease from the control value, in per cent. For `COCCCNC(=O)c1ccc2c(c1)OCO2`, the viability is 96.5% in assay [1]; 96.5% (inactive) in assay [3]; 89.9% (inactive) in assay [4]; 89.8% (inactive) in assay [5]; 91.3% in assay [6] (setting [9]); 89.8% in assay [6] (setting [10]). The Her2 level in assay [2] is 93.5% (inactive). Further, the differential viability (reversal) in assay [6] (H69AR cells + 2 uM doxorubicin) is -1.48% (inactive). Further, the inhibition in assay [7] is -2.76% (inactive); in assay [8], 5.74% (inactive).
Regarding `CC(C)CNS(=O)(=O)c1ccc(CCC(=O)N2CCOCC2)cc1`, the viability is 87.5% in assay [1]; 87.5% (inactive) in assay [3]; 95% (inactive) in assay [4]; 91.3% (inactive) in assay [5]; 94.6% in assay [6] (setting [9]); 91.3% in assay [6] (setting [10]). For the same compound, the Her2 level in assay [2] is 94% (inactive). In assay [6] (H69AR cells + 2 uM doxorubicin), the differential viability (reversal) was -3.29% (inactive). In addition, the inhibition was -4.73% (inactive) in assay [7] and -4.59% (inactive) in assay [8].
`O=C1CC(c2ccco2)=Nc2ccccc2N1`: the viability in assay [1] was 95%; in assay [3], 95% (inactive); in assay [4], 94.9% (inactive); in assay [5], 109% (inactive); in assay [6] (setting [9]) it was 92.5%; in assay [6] (setting [10]), 109%. In addition, the Her2 level in assay [2] was 118% (inactive). Besides, the differential viability (reversal) in assay [6] (H69AR cells + 2 uM doxorubicin) is 16.7% (inactive). Further, the figures for the inhibition in assay [7] and in assay [8] were -0.13% (inactive) and -3.06% (inactive), respectively.
`O=c1[nH]c2ccccc2nc1NCCN1CCOCC1`: the viability in assay [1] is 97.5%; in assay [3] it was 97.5% (inactive); in assay [4], 114% (inactive); in assay [5], 97.1% (inactive); in assay [6] (setting [9]) it was 89.1%; in assay [6] (setting [10]), 97.1%. Further, the Her2 level in assay [2] was 87.5% (inactive). Also, the differential viability (reversal) in assay [6] (H69AR cells + 2 uM doxorubicin) was 7.97% (inactive). The inhibition was -0.79% (inactive) in assay [7] and 3.93% (inactive) in assay [8].
As for `CCOC(=O)CN1CC23C=CC(O2)C(C(=O)NC2CCCC2)C3C1=O` (stereo not given), the viability in assay [1] is 86.5%; in assay [3], 86.5% (inactive); in assay [4], 106% (inactive); in assay [5], 98.2% (inactive); in assay [6] (setting [9]) it was 87.6%; in assay [6] (setting [10]), 98.2%. The Her2 level in assay [2] was 84% (inactive). Besides, the differential viability (reversal) in assay [6] (H69AR cells + 2 uM doxorubicin) was 10.6% (inactive). The results for the inhibition in assay [7] and in assay [8] were -0.64% (inactive) and 4.33% (inactive), respectively.
On to `Cc1ccc(C(=O)CCC2CCCC2=O)cc1` (stereo not given), for which the viability was 90.5% in assay [1]; 90.5% (inactive) in assay [3]; 111% (inactive) in assay [4]; 89% (inactive) in assay [5]; 88.4% in assay [6] (setting [9]); 89% in assay [6] (setting [10]). In assay [2], the Her2 level is 102% (inactive). Further, the differential viability (reversal) in assay [6] (H69AR cells + 2 uM doxorubicin) is 0.57% (inactive). Moreover, the inhibition in assay [7] was -4.73% (inactive); in assay [8] it was -2.67% (inactive).
Take `Cc1noc(C)c1CSc1nc2cc(S(=O)(=O)N3CCOCC3)ccc2o1`: the viability is 98.5% in assay [1]; 98.5% (inactive) in assay [3]; 96.7% (inactive) in assay [4]; 83.6% (inactive) in assay [5]; 83.9% in assay [6] (setting [9]); 83.6% in assay [6] (setting [10]). In assay [2], the Her2 level is 93% (inactive). Besides, the differential viability (reversal) in assay [6] (H69AR cells + 2 uM doxorubicin) is -0.29% (inactive). For the same compound, the results for the inhibition in assay [7] and in assay [8] were -5.48% (inactive) and 5.56% (inactive), respectively.
`COc1ccc2c(c1OC)C(=O)OC2Nn1cncn1` (stereo not given): the viability in assay [1] is 95.5%; in assay [3], 95.5% (inactive); in assay [4], 109% (inactive); in assay [5], 103% (inactive); in assay [6] (setting [9]) it was 99.3%; in assay [6] (setting [10]) it was 103%. Moreover, the Her2 level in assay [2] was 96.5% (inactive). Moreover, the differential viability (reversal) in assay [6] (H69AR cells + 2 uM doxorubicin) is 3.5% (inactive). The inhibition in assay [7] was -4.08% (inactive); in assay [8] it was 0.33% (inactive).
On to `CCC(Sc1ncccc1C(=O)O)C(=O)N1CCCC1` (stereo not given), for which the viability in assay [1] was 92%; in assay [3], 92% (inactive); in assay [4] it was 95.5% (inactive); in assay [5] it was 101% (inactive); in assay [6] (setting [9]) it was 87.2%; in assay [6] (setting [10]), 101%. In addition, the Her2 level in assay [2] was 93.5% (inactive). In addition, the differential viability (reversal) in assay [6] (H69AR cells + 2 uM doxorubicin) is 14% (inactive). The figures for the inhibition in assay [7] and in assay [8] were 2.47% (inactive) and -5.9% (inactive), respectively.
For `CC(=O)c1cc2c(=O)c3cc(C)ccc3oc2nc1C`, the viability in assay [1] is 102%; in assay [3], 102% (inactive); in assay [4], 68.4% (inactive); in assay [5], 72.5% (inactive); in assay [6] (setting [9]) it was 79.9%; in assay [6] (setting [10]) it was 72.5%. For the same compound, the Her2 level in assay [2] was 72.5% (inactive). Further, the differential viability (reversal) in assay [6] (H69AR cells + 2 uM doxorubicin) was -7.35% (inactive). The inhibition in assay [7] was -2.89% (inactive); in assay [8], -1.43% (inactive).
Take `CCOc1ccc(C(c2nnnn2Cc2ccccc2)N2CCN(C(=O)c3ccco3)CC2)cc1` (stereo not given): the viability in assay [1] was 92.5%; in assay [3] it was 92.5% (inactive); in assay [4], 85.8% (inactive); in assay [5] it was 98.3% (inactive); in assay [6] (setting [9]), 103%; in assay [6] (setting [10]), 98.3%. Also, the Her2 level in assay [2] was 106% (inactive). In addition, the differential viability (reversal) in assay [6] (H69AR cells + 2 uM doxorubicin) is -4.47% (inactive). The inhibition in assay [7] was 0.53% (inactive); in assay [8], -1.9% (inactive).
For `Cc1nc2ccccc2c2oc(C(=O)NCc3ccccn3)cc12`, the viability in assay [1] was 81%; in assay [3], 81% (inactive); in assay [4] it was 81.4% (inactive); in assay [5], 96.8% (inactive); in assay [6] (setting [9]) it was 94.6%; in assay [6] (setting [10]), 96.8%. In assay [2], the Her2 level is 88% (inactive). The differential viability (reversal) in assay [6] (H69AR cells + 2 uM doxorubicin) was 2.25% (inactive). Further, the results for the inhibition in assay [7] and in assay [8] were -1.73% (inactive) and -2.3% (inactive), respectively.
Consider `Cc1cc2nc(C3CCN(CC4COc5ccccc5O4)CC3)[nH]c2cc1C` (stereo not given), for which the viability in assay [1] was 98.5%; in assay [3], 98.5% (inactive); in assay [4], 3.41% (active); in assay [5] it was 77.8% (inactive); in assay [6] (setting [9]), 55.2%; in assay [6] (setting [10]) it was 77.8%. In addition, in assay [2], the Her2 level was 87.5% (inactive). The differential viability (reversal) in assay [6] (H69AR cells + 2 uM doxorubicin) was 22.7% (inactive). For the same compound, the figures for the inhibition in assay [7] and in assay [8] were -3.03% (inactive) and 2.83% (inactive), respectively.
Turning to `COc1ccccc1-n1nnnc1SCc1ccccc1`, the viability in assay [1] was 103%; in assay [3] it was 103% (inactive); in assay [4] it was 90.6% (inactive); in assay [5], 97.1% (inactive); in assay [6] (setting [9]), 80.3%; in assay [6] (setting [10]) it was 97.1%. Moreover, in assay [2], the Her2 level is 94% (inactive). Further, the differential viability (reversal) in assay [6] (H69AR cells + 2 uM doxorubicin) was 16.7% (inactive). For the same compound, the inhibition in assay [7] is -4.27% (inactive); in assay [8], 1.61% (inactive).
As to `O=C(CSc1nc(O)c(Cc2ccccc2)c(=O)[nH]1)Nc1ccccc1`, the viability is 103% in assay [1]; 103% (inactive) in assay [3]; 106% (inactive) in assay [4]; 86.2% (inactive) in assay [5]; 85.9% in assay [6] (setting [9]); 86.2% in assay [6] (setting [10]). Further, the Her2 level in assay [2] was 97% (inactive). The differential viability (reversal) in assay [6] (H69AR cells + 2 uM doxorubicin) is 0.23% (inactive). Moreover, the inhibition in assay [7] was -2.08% (inactive); in assay [8] it was -2.33% (inactive).
As to `N#CCCN(C(=O)Nc1ccc(Cl)cc1)c1ccccc1`, the viability in assay [1] was 94%; in assay [3], 94% (inactive); in assay [4] it was 113% (inactive); in assay [5], 105% (inactive); in assay [6] (setting [9]) it was 95.5%; in assay [6] (setting [10]), 105%. In addition, in assay [2], the Her2 level is 111% (inactive). For the same compound, in assay [6] (H69AR cells + 2 uM doxorubicin), the differential viability (reversal) was 9.02% (inactive). The inhibition in assay [7] was -2% (inactive); in assay [8] it was 0% (inactive).

(Values after PubChem BioAssay.)
